Assay outcomes deposited in PubChem BioAssay by several laboratories.
Only a selection was taken, and hits are over-represented in it overall.
Hsp70 activator = Hsp70 transcriptional activation, primary screen; hit rate 0.04% among 200,000; HeLa Hsp70 promoter luciferase reporter, luminescence; scaled: vehicle 0, proteasome-inhibitor control 100%; activation, % at 10 µM;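 active = activation above the mean across all tested compounds plus 3 SD, cutoff set per campaign, cut at about 5.5% in these data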
HSF1 inhib = HSF1 inhibition. NIH3T3-HGL HSE-luciferase, MG132-induced, luminescence 8 h; hits give low values. activity change, negative = inhibition, % at 7.5 µM (by protocol). hit rate 0.77% among 300,000. AID 2098;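 active = more than half of replicate wells show activity change below -50%, luminescence cut by over half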;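 also: luciferase reports HSF-1 transcriptional activity via heat shock element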
HSF-1 act = increases HSF-1 driven luciferase reporter signal; NIH3T3-HGL HSF-1 luciferase reporter, MG132, 8 h; 100% = twice DMSO control signal; activation, % at 9 µM; hit rate 1.7% among 300,000; AID 504408;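 active = mean replicate activation of at least 50% with a set share of replicates each reaching 50%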
T cruzi inh = blocks replication of Trypanosoma cruzi | hit rate 1.4% among 300,000 | inhibition, % (no concentration beside the values) | T. cruzi beta-gal in NIH3T3, luminescence, 90 h;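 active = mean inhibition across valid replicates above about 55%, limit read from the data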;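 also: signal also drops with host cell toxicity which is not excluded here; higher percent means less beta-gal luminescence so fewer parasites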
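assay system = mouse NIH/3T3 fibroblasts infected with β-gal-expressing T. cruzi Tulahuen C4 | input = 5,000 NIH/3T3 host cells per well | buffer or medium = DMEM plus 2% FBS | timing = 3 h host attachment, then at least 90 h co-culture | measured by = GalScreen luminescence, 60 min | evaluation = luminescence reflecting intracellular parasite burden, expressed as percent inhibition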
L major viab = Leishmania major promastigote growth inhibition. Leishmania major promastigotes, resazurin fluorescence viability. hit rate 9% among 200,000. AID 1063. inhibition, % at 10 µM; in the data active = inhibition above about 50%;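 also: promastigotes grown with compound for 44 hours at 28 °C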
Lmaj promast 1uM = blocks Leishmania major promastigote growth at 1 uM, repeat screen; hit rate 13% among 1,100; L. major promastigote growth, resazurin fluorescence, 48 h; shares compounds with L major viab; inhibition, % at 1 µM; AID 1258;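 active = inhibition above about 50% in both repeat tests, limit read from the data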
Numbers stand for hits.

For O=[N+]([O-])c1ccccc1CSc1ccccn1 the results were HSF1 inhib inactive, HSF-1 act inactive and T cruzi inh inactive.
For COc1ccc(CSc2nnnn2-c2ccccc2)cc1 the results were Hsp70 activator inactive, HSF1 inhib inactive, HSF-1 act inactive, T cruzi inh inactive, L major viab 100 and Lmaj promast 1uM inactive.
`O=Cc1cn(-c2ccccc2)nc1-c1ccc2c(c1)OCCO2` gave Hsp70 activator inactive, L major viab 96 and Lmaj promast 1uM inactive.
CCOC(CCn1ccc(O)c(Cc2ccc(Cl)cc2)c1=O)OCC was read as HSF1 inhib inactive, HSF-1 act inactive and T cruzi inh inactive.
COc1cccc2c1O/C(=N\O)C(C(=O)Nc1cccc(Br)c1)C2 (stereo not given) was read as HSF1 inhib inactive, HSF-1 act inactive and T cruzi inh inactive.
Screening COC(=O)c1cccc(NC(=O)CCc2ccccc2)c1 returned Hsp70 activator inactive, HSF1 inhib inactive, HSF-1 act inactive, T cruzi inh inactive and L major viab inactive.
`Cc1ccc(NC(=O)CNc2ccc(OC(C)C)cc2)c(C)c1` gave Hsp70 activator inactive, T cruzi inh inactive and L major viab inactive.
`O=C(Cc1ccccc1)Nc1cc(C(=O)c2ccccc2)ccc1N1CCOCC1` gave Hsp70 activator inactive, HSF1 inhib inactive, HSF-1 act inactive, T cruzi inh inactive, L major viab 97 and Lmaj promast 1uM inactive.
COc1ccc(C(=O)Nc2cccc(N(C)S(C)(=O)=O)c2)cc1OC was read as Hsp70 activator inactive, HSF1 inhib inactive, HSF-1 act inactive, T cruzi inh inactive and L major viab inactive.
Screening COc1ccc(CNCCC(c2ccc(OC(C)C)cc2)C(C)C)cc1OC (stereo not given) returned Hsp70 activator inactive, HSF1 inhib inactive, HSF-1 act inactive, T cruzi inh 73, L major viab 98 and Lmaj promast 1uM inactive.
`O=C1OC(Nc2ccc3c(c2)OCO3)c2ccccc21` (stereo not given) gave Hsp70 activator inactive, HSF1 inhib inactive, HSF-1 act inactive, T cruzi inh inactive, L major viab 60 and Lmaj promast 1uM inactive.
Screening c1ccc(-c2nc3cc4ccccc4cc3[nH]2)nc1 returned Hsp70 activator inactive, HSF1 inhib inactive, HSF-1 act inactive, T cruzi inh inactive, L major viab 100 and Lmaj promast 1uM inactive.
CC(C)=CCCC(C)CN(C)CCc1ccccn1 (stereo not given) was read as Hsp70 activator inactive, HSF1 inhib inactive, HSF-1 act inactive, T cruzi inh 63, L major viab 83 and Lmaj promast 1uM inactive.
`COC(=O)c1cccc(Cn2c(Cl)c(/C=N/Nc3ccccc3C)sc2=O)c1` gave Hsp70 activator inactive, HSF1 inhib inactive, HSF-1 act 151, T cruzi inh inactive, L major viab 58 and Lmaj promast 1uM 64.
`C=CCc1ccc(OCCCCCN2CCOCC2)c(OC)c1` gave Hsp70 activator inactive, HSF1 inhib inactive, HSF-1 act inactive, T cruzi inh inactive, L major viab 100 and Lmaj promast 1uM 58.
COc1ccc(C(=O)Nc2ccc(Nc3ccccc3)cc2)cc1[N+](=O)[O-] was read as HSF1 inhib inactive, HSF-1 act inactive and T cruzi inh inactive.
`Cc1ccc(NC(=S)c2nc3ccccc3[nH]2)cc1` gave Hsp70 activator inactive, HSF1 inhib inactive, HSF-1 act inactive, T cruzi inh inactive, L major viab 70 and Lmaj promast 1uM inactive.
O=C(c1cn(-c2ccccc2)nc1-c1ccc(Cl)s1)N1CCOCC1 was read as Hsp70 activator inactive, HSF1 inhib inactive, HSF-1 act inactive, T cruzi inh inactive, L major viab 64 and Lmaj promast 1uM inactive.
Screening CCCN1C(=O)/C(=C\C=C2\N(CC)c3ccccc3C2(C)C)SC1=S returned Hsp70 activator inactive, HSF1 inhib inactive, HSF-1 act inactive, T cruzi inh inactive and L major viab inactive.
For CCN1CCN(c2cc(SC(C)C)nc(-c3ccc(OC)cc3)n2)CC1 the results were Hsp70 activator inactive, HSF1 inhib inactive, HSF-1 act inactive, T cruzi inh inactive, L major viab 100 and Lmaj promast 1uM inactive.
`CCCCOc1ccc(/C=C/C(=O)N(CC)CC(=O)Nc2ccc3c(c2)OCCO3)cc1OC` gave HSF1 inhib inactive, HSF-1 act inactive and T cruzi inh inactive.
`Cc1ccc(SCC(=O)Nc2ccc(S(N)(=O)=O)cc2)cc1` gave Hsp70 activator inactive, HSF1 inhib inactive, HSF-1 act inactive, T cruzi inh inactive and L major viab inactive.
`CCOC(=O)C1CCN(S(=O)(=O)c2ccc3c(c2)CCN3C(=O)C2CCC2)CC1` gave HSF1 inhib inactive, HSF-1 act inactive and T cruzi inh inactive.
O=C(CCl)Nc1cccc(-c2cnc3ccccc3n2)c1 was read as Hsp70 activator inactive, HSF1 inhib inactive, HSF-1 act inactive, T cruzi inh inactive, L major viab 100 and Lmaj promast 1uM 77.
CCOC(=O)c1cnc(N2CCN(C(=O)OCC)CC2)[nH]c1=O was read as Hsp70 activator inactive, HSF1 inhib inactive, HSF-1 act inactive, T cruzi inh inactive and L major viab inactive.
O=C(O)CSc1c2ccccc2cc2ccccc12 was read as HSF1 inhib inactive, HSF-1 act inactive and T cruzi inh inactive.
`CC(CCc1ccccc1)NCc1ccncc1` (stereo not given) gave Hsp70 activator inactive, HSF1 inhib inactive, HSF-1 act inactive, T cruzi inh inactive, L major viab 89 and Lmaj promast 1uM inactive.
For CCOc1ccc(S(=O)(=O)N2Cc3ccccc3CC2C(=O)NCCCn2ccnc2)cc1 (stereo not given) the results were Hsp70 activator inactive, HSF1 inhib inactive, HSF-1 act inactive, T cruzi inh inactive, L major viab 98 and Lmaj promast 1uM inactive.
CCCn1nc(C(=O)OCC(=O)NC(C)c2ccccc2)c2ccccc2c1=O (stereo not given) was read as Hsp70 activator inactive, HSF1 inhib inactive, HSF-1 act inactive, T cruzi inh inactive and L major viab inactive.
`CCOc1ccc(CCNC(=O)c2nn(C)c3c2CS(=O)(=O)c2ccccc2-3)cc1OCC` gave HSF1 inhib inactive, HSF-1 act inactive and T cruzi inh inactive.
`COc1ccccc1C1CC(=O)Nc2cc(C)c(C)cc21` (stereo not given) gave HSF1 inhib inactive, HSF-1 act inactive and T cruzi inh inactive.
`Cc1ccc(Oc2ccc(-c3nc(N)nc(N)n3)cc2)cc1C` gave Hsp70 activator inactive, T cruzi inh inactive, L major viab 99 and Lmaj promast 1uM inactive.
CC(C)=N/N=C(\c1cccc([N+](=O)[O-])c1)C12CN3CN(CN(C3)C1)C2 was read as Hsp70 activator inactive, HSF1 inhib inactive, HSF-1 act inactive, T cruzi inh inactive, L major viab 51 and Lmaj promast 1uM inactive.
